Reference: ChEMBL document CHEMBL1127669, “Conformationally constrained peptides and semipeptides derived from RGD as potent inhibitors of the platelet fibrinogen receptor and platelet aggregation” (J Med Chem, 1994)
Starred links: 1 amine or outer side, 2 acyl side, 3 side chain; linkers in the order of their positions; H or OH if unused. Positions of bridges follow the written chain, without caps; N, C: chain ends. Non-standard residues stand in square brackets, D forms with d. Residues, ends and D or L forms follow the SMILES beside them. *: point of attachment. X1 = O=C([C@@H](N[*:1])[C@H](S[*:3])c1ccccc1)[*:2]; NMeR = CN[C@@H](CCCNC(=N)N)C(=O)O; Pen = CC(C)(S)[C@H](N)C(=O)O; X3 = CC(S)C(=O)*

Key:
[1] = organism: Canis familiaris; test: Inhibition of platelet aggregation in canine platelet rich plasma induced by ADP; format: functional, Canis lupus familiaris
In short: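 Citrated canine PRP aggregation read optically by light transmittance. Peptide stock was 12 mM in 0.2 M acetic acid. Final 200 µM peptide and 10 µM ADP, pH 7.7, after 5-min preincubation with peptide.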

[2] = target: T1, Integrin alpha-IIb/beta-3 (Homo sapiens, UniProt P05106+P08514); test: Tested for inhibition of fibrinogen binding to purified GPIIb/IIIa isolated from human platelets and reconstituted in liposomes
T1 sequence (P05106 27-788 limits assumed): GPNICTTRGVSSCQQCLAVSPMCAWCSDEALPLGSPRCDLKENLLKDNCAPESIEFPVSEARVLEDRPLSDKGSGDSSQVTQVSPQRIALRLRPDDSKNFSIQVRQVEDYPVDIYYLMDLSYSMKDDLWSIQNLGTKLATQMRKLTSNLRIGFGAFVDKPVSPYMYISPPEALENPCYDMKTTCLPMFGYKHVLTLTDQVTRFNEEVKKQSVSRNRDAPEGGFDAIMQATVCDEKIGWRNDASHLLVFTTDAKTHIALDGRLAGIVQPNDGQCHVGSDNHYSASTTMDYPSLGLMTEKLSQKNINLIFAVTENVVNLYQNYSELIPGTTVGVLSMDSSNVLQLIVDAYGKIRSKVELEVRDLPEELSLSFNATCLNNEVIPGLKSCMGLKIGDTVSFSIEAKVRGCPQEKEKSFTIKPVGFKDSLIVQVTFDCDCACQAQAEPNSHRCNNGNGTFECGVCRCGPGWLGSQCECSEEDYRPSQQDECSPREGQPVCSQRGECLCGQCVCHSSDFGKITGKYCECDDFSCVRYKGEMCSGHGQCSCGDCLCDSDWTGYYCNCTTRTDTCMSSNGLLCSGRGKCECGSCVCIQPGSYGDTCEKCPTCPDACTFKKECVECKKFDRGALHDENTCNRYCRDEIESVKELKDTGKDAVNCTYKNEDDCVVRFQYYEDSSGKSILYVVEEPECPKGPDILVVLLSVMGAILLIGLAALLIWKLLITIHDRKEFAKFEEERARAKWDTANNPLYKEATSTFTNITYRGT
T1 sequence (P08514 32-887 limits assumed): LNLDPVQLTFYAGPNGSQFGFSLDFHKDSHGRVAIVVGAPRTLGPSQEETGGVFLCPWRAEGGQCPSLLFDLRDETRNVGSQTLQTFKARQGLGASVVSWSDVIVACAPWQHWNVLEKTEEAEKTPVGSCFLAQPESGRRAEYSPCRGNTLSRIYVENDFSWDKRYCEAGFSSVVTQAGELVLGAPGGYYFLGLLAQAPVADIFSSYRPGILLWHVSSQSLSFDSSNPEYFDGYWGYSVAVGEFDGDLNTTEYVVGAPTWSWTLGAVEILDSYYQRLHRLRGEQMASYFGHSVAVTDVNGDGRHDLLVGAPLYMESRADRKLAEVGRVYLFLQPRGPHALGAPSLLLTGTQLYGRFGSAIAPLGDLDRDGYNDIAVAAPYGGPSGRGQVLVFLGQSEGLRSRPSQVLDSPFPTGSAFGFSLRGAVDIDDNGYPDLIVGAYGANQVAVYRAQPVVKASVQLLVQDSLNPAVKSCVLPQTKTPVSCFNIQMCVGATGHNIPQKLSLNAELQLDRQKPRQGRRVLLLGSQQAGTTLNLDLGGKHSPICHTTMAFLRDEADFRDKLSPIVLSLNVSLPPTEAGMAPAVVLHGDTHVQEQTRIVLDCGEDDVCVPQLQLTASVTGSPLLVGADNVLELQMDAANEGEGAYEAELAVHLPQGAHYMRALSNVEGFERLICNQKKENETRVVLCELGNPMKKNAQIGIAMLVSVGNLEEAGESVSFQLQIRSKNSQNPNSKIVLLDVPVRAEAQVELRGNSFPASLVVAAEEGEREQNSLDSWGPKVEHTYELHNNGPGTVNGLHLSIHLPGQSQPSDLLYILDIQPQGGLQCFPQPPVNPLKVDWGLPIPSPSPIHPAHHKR
T1 sequence (P08514 891-1039 limits assumed): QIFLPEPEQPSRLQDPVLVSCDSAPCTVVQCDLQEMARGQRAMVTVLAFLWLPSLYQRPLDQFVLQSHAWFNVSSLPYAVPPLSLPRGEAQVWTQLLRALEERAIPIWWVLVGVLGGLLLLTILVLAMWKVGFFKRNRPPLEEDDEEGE
In short: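 Displacement of [¹²⁵I]fibrinogen from purified human platelet GPIIb/IIIa incorporated into phospholipid vesicles. Values without statistical limits come from a single determination.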

[3] = target: T1, Integrin alpha-IIb/beta-3; test: Inhibition of [3H]-SKF- 107260 binding to purified GPIIb/IIIa from human platelets reconstituted in liposomes
In short: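 Competition binding on filter wells precoated with 10 µg/mL polylysine. Reaction started with 0.5 µg lectin-purified receptor, incubated 1 h at room temperature, filtered, washed in ice-cold buffer, scintillation counted. IC50 from nonlinear least-squares fit; Ki by Cheng–Prusoff. Mean of quadruplicates, single experiment.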

In the case of `CC(=O)N[C@@H]1CSSC(C)(C)[C@H](C(N)=O)NC(=O)[C@@H](CC(=O)O)NC(=O)CNC(=O)[C@H](CCCNC(=N)N)NC1=O`, the IC50 ([1]; Canis lupus familiaris, Plasma) is reported as 4.12 µM and the Ki [2] is reported as 0.72 µM.

Work on `CC(=O)N[C@H]1CSSC(C)(C)[C@@H](C(N)=O)NC(=O)[C@H](CC(=O)O)NC(=O)CNC(=O)[C@H](CCCN=C(N)N)N(C)C(=O)CN(Cc2ccccc2)C1=O` (single isomer, unassigned) yielded an IC50 ([1]; Canis lupus familiaris, Plasma) of 0.29 µM and a Ki [2] of 0.43 µM.

`CC(=O)N[C@H]1CSS[C@H](c2ccccc2)[C@@H](C(N)=O)NC(=O)[C@H](CC(=O)O)NC(=O)CNC(=O)[C@H](CCCN=C(N)N)N(C)C1=O` (Ac-C[NMeR]GD[X1]-NH2; disulfide 1-5) gave an IC50 ([1]; Canis lupus familiaris, Plasma) of 0.098 µM and a Ki [2] of 0.125 µM.

`CC(=O)N[C@@H]1CSSC(C)(C)[C@H](C(N)=O)NC(=O)[C@@H](CC(=O)O)NC(=O)CNC(=O)[C@H](CCCN=C(N)N)N(C)C1=O` gave an IC50 ([1]; Canis lupus familiaris, Plasma) of 1.79 µM and a Ki [2] of 0.082 µM.

`CN1CC(=O)N(C)[C@@H](CCCN=C(N)N)C(=O)NCC(=O)N[C@@H](CC(=O)O)C(=O)Nc2ccccc2SSc2ccccc2C1=O` showed an IC50 ([1]; Canis lupus familiaris, Plasma) of 0.102 µM and a Ki [2] of 0.0245 µM.

`N=C(N)NCCC[C@@H]1NC(=O)c2ccccc2SSc2ccccc2NC(=O)[C@H](CC(=O)O)NC(=O)CNC1=O` (single isomer, unassigned) showed an IC50 ([1]; Canis lupus familiaris, Plasma) of 0.29 µM and a Ki [2] of 0.027 µM.

For `CC(=O)N[C@H]1CSSC(C)(C)[C@@H](C(N)=O)NC(=O)[C@H](CC(=O)O)NC(=O)CN(C)C(=O)[C@H](CCCN=C(N)N)NC1=O` (single isomer, unassigned), the IC50 ([1]; Canis lupus familiaris, Plasma) was 73.4 µM and the Ki [2] was 1.25 µM.

Molecule `CC(S)C(=O)N[C@H]1CSSC(C)(C)[C@@H](C(N)=O)NC(=O)[C@H](CC(=O)O)NC(=O)CNC(=O)[C@H](CCCN=C(N)N)N(C)C1=O` (stereo partly specified) (X3-C[NMeR]GD[Pen]-NH2; disulfide 1-5) has an IC50 ([1]; Canis lupus familiaris, Plasma) of 0.34 µM and a Ki [2] of 0.0243 µM.

In the case of `CC(=O)N[C@@H]1CSSC(C)(C)[C@H](C(N)=O)NC(=O)[C@H](CC(=O)O)NC(=O)CNC(=O)[C@@H](CCCNC(=N)N)NC1=O`, the IC50 ([1]; Canis lupus familiaris, Plasma) is reported as over 200 µM and the Ki [2] is reported as over 1000 µM.

`CC(=O)N[C@@H]1CSSC(C)(C)[C@H](C(N)=O)NC(=O)C(CC(=O)O)NC(=O)CNC(=O)C(CCCN=C(N)N)NC1=O` (single isomer, unassigned; 31) showed an IC50 [1] of 20.3 µM and a Ki [2] of 3 µM.

`CC(=O)N[C@H]1CSSC(C)(C)[C@H](C(N)=O)NC(=O)[C@@H](CC(=O)O)NC(=O)CNC(=O)[C@@H](CCCNC(=N)N)NC1=O` gave an IC50 ([1]; Canis lupus familiaris, Plasma) of 98.7 µM and a Ki [2] of 2.65 µM.

Work on `CC(=O)N[C@@H]1CSSC(C)(C)[C@H](C(N)=O)NC(=O)[C@@H](CC(=O)O)NC(=O)CNC(=O)[C@@H](CCCN=C(N)N)N(Cc2ccccc2)C1=O` yielded an IC50 ([1]; Canis lupus familiaris, Plasma) of 7.74 µM and a Ki [2] of over 100 µM.

`CC(=O)N[C@H]1CSSC(C)(C)[C@@H](C(N)=O)NC(=O)[C@H](CC(=O)O)NC(=O)CN(C)C(=O)[C@H](CCCN=C(N)N)N(C)C1=O` (single isomer, unassigned) gave an IC50 ([1]; Canis lupus familiaris, Plasma) of 39.5 µM and a Ki [2] of 15.1 µM.

`CC(=O)N[C@H]1CSSC(C)(C)[C@@H](C(N)=O)NC(=O)[C@H](CC(=O)O)NC(=O)CNC(=O)[C@H](CCCN=C(N)N)N(C)C(=O)CNC1=O` (single isomer, unassigned) was tested, and the IC50 ([1]; Canis lupus familiaris, Plasma) was 0.36 µM and the Ki [2] was 0.135 µM.

Molecule `CC(=O)N[C@H]1CSSC(C)(C)[C@@H](C(N)=O)NC(=O)[C@H](CC(=O)O)NC(=O)CNC(=O)[C@H](CCCN=C(N)N)N(C)C(=O)CN(C)C1=O` (single isomer, unassigned) has an IC50 ([1]; Canis lupus familiaris, Plasma) of 0.15 µM and a Ki [2] of 0.02 µM.

`CN1C(=O)[C@@H](N)CSSC(C)(C)[C@@H](C(N)=O)NC(=O)[C@H](CC(=O)O)NC(=O)CNC(=O)[C@@H]1CCCN=C(N)N` (H-C[NMeR]GD[Pen]-NH2; disulfide 1-5) was tested, and the IC50 ([1]; Canis lupus familiaris, Plasma) was 0.2 µM and the Ki [2] was 0.0093 µM.

`CC(=O)N[C@H]1CSSC(C)(C)[C@@H](C(N)=O)NC(=O)[C@H](CC(=O)O)NC(=O)CNC(=O)[C@H](CCCN=C(N)N)N(C)C1=O` gave a Ki [3] of 0.102 µM and an IC50 ([1]; Canis lupus familiaris, Plasma) of 0.36 µM.

`CC(=O)N[C@H]1CSSC(C)(C)[C@@H](C(=O)O)NC(=O)[C@H](CC(=O)O)NC(=O)CNC(=O)[C@H](CCCN=C(N)N)N(C)C1=O` (Ac-C[NMeR]GD[Pen]-OH; disulfide 1-5) showed an IC50 ([1]; Canis lupus familiaris, Plasma) of 0.08 µM and a Ki [2] of 0.0085 µM.
